SMILES strings stand for the structures.

Series [1] has as its target T1, Steroid 17-alpha-hydroxylase/17,20 lyase (Homo sapiens, UniProt P05093).
T1 sequence (P05093 whole entry): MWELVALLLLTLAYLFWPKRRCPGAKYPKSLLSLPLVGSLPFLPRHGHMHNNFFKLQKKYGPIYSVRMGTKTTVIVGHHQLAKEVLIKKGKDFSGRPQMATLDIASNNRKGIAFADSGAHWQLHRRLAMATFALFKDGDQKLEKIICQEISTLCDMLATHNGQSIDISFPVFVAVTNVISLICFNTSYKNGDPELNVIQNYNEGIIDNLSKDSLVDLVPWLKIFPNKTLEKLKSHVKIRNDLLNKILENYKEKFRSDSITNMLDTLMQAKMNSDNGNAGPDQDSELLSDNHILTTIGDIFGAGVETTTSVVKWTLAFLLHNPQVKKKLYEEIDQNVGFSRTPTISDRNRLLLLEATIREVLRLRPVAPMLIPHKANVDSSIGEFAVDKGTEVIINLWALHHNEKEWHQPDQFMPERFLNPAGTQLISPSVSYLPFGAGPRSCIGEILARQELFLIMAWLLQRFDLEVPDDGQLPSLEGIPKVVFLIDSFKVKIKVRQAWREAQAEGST
Briefly: Inhibition of human CYP17 expressed in Escherichia coli coexpressed with cytochrome P450 reductase. Summed up:
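Enzyme source: 50,000g sediment from homogenized E. coli coexpressing human CYP17 and cytochrome P450 reductase. Substrate progesterone (25 µM as printed), NADPH cofactor.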

Series [2] deals with CYP3A4 (Homo sapiens, UniProt P08684). Briefly: Inhibition of hepatic CYP3A4 expressed in insect microsomes at 1 uM. Type of series: ADME, Microsome. Summed up:
(§1)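 Recombinant human enzymes from baculovirus-infected insect cell microsomes, run per supplier protocol. Test concentration 1 µM; values are means of at least three independent tests, standard deviations under 5%.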

Series [3] deals with T2, CYP1A2 (Homo sapiens, UniProt P05177).
T2 sequence (P05177 whole entry): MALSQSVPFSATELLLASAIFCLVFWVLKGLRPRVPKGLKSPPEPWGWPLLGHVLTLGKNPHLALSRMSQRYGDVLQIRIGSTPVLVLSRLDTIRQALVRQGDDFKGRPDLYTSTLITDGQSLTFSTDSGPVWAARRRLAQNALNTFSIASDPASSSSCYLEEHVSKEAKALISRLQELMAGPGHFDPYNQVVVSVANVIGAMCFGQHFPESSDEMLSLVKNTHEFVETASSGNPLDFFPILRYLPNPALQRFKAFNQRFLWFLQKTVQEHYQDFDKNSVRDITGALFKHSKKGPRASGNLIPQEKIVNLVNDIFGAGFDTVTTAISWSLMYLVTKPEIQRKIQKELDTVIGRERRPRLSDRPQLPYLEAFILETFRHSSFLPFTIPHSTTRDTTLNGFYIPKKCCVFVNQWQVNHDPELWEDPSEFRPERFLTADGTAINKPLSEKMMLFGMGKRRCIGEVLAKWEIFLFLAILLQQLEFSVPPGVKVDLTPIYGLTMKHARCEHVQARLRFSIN
Briefly: Inhibition of hepatic CYP1A2 expressed in insect microsomes at 1 uM. It counts as ADME, Microsome. Summed up: as §1

Series [4] addresses T3, CYP2B6 (Homo sapiens, UniProt P20813).
T3 sequence (P20813 whole entry): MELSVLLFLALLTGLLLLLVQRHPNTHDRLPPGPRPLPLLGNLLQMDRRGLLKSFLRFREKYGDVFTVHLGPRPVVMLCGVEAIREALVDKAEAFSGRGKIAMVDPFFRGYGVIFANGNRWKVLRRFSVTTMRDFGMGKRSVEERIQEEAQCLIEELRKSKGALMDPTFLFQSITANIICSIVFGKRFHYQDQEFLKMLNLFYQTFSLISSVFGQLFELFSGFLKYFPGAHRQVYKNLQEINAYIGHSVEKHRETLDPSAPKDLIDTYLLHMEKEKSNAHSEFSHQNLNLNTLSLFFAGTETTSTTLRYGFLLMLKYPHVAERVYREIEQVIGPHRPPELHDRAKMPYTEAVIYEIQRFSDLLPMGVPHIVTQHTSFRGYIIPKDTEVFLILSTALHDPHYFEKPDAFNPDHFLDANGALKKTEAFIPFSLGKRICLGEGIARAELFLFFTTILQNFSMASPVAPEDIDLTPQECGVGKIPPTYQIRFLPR
As to the kind of experiment: Inhibition of hepatic CYP2B6 expressed in insect microsomes at 1 uM. Type of series: ADME, Microsome. Summed up: as §1

The target in series [5] is CYP2D6 (Homo sapiens, UniProt P10635). Briefly: Inhibition of hepatic CYP2D6 expressed in insect microsomes at 1 uM. Type of series: ADME, Microsome. Summed up:
as §1

The target of series [6] is T4, CYP11B1 (Homo sapiens, UniProt P15538).
T4 sequence (P15538 whole entry): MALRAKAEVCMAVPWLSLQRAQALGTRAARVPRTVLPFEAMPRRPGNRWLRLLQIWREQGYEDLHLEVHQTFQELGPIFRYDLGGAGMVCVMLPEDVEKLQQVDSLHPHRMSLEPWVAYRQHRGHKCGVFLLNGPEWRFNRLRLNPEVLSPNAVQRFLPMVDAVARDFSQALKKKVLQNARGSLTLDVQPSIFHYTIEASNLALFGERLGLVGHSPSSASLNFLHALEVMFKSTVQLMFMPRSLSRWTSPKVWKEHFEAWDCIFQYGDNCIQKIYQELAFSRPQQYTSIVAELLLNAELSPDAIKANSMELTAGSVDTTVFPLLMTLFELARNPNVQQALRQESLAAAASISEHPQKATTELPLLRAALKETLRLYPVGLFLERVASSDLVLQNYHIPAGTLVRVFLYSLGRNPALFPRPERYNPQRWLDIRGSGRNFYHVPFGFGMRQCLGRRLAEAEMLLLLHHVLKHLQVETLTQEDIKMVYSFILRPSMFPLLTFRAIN
Briefly: Inhibition of human CYP11B1 at 0.2 uM using [4-14C]-11-dexycorticosterone as a substrate. Conditions: probe [4-14C]-11-dexycorticosterone. Summed up: (§2)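 V79MZh cells expressing human CYP11B1 or CYP11B2, incubated with [4-14C]-11-deoxycorticosterone as substrate; inhibitors tested at 0.2 µM.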

The target in series [7] is T5, CYP11B2 (Homo sapiens, UniProt P19099).
T5 sequence (P19099 whole entry): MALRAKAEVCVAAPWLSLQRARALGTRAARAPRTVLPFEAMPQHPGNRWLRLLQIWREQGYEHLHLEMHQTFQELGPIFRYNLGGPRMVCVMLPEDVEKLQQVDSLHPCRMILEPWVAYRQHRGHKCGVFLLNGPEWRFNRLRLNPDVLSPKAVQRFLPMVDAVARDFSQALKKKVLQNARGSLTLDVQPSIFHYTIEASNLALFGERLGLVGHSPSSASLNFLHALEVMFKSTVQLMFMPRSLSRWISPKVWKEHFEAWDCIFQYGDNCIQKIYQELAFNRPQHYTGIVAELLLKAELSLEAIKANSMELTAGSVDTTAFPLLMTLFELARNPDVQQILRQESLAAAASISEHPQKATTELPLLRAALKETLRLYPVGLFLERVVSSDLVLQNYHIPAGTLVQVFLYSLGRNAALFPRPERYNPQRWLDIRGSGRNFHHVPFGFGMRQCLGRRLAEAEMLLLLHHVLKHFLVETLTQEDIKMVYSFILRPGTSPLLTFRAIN
As to the kind of experiment: Inhibition of human CYP11B2 at 0.2 uM using [4-14C]-11-dexycorticosterone as a substrate. The settings on record: probe [4-14C]-11-dexycorticosterone. Summed up: as §2

Chain of CYP3A4 (P08684 whole entry): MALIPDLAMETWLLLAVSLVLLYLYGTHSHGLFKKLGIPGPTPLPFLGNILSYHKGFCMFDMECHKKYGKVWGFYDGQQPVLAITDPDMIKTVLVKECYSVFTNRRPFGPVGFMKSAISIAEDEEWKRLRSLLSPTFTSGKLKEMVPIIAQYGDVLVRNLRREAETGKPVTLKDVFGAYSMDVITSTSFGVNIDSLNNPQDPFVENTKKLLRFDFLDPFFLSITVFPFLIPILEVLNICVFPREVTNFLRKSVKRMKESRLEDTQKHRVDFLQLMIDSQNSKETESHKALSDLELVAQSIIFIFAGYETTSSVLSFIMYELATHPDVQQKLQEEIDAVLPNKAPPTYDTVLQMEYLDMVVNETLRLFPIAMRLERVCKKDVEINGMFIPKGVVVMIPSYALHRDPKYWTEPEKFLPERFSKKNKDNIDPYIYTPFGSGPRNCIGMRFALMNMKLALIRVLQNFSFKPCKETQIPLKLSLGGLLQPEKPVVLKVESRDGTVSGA
Chain of CYP2D6 (P10635 whole entry): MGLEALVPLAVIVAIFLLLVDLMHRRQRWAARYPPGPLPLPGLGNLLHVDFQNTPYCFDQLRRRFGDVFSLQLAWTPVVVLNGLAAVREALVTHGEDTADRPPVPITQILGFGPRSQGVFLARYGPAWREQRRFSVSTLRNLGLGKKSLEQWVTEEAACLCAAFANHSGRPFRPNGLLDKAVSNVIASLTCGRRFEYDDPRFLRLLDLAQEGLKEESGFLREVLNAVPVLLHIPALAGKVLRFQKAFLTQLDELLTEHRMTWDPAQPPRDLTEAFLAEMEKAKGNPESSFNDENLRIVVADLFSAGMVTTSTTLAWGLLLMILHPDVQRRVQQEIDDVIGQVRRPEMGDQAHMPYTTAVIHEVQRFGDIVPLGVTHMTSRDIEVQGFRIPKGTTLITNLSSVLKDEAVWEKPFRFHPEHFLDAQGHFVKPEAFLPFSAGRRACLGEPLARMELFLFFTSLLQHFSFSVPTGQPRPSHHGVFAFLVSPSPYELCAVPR

As for `CCC(c1ccc(-c2ccc(C#N)cc2)cc1)n1ccnc1` (stereo not given), the IC50 in series [1] is > 5 µM.
In turn, `C=CC(c1ccc(-c2ccccc2)cc1)n1ccnc1` (stereo not given) returned an IC50 in series [1] of 1.4 µM.
In series [1], `CC(c1ccc(-c2ccc(F)cc2)cc1)n1ccnc1` (stereo not given) returned an IC50 of 1.1 µM.
For the compound `CCCC(c1ccc(-c2ccccc2)cc1)n1ccnc1` (stereo not given), the IC50 in series [1] was determined as 0.58 µM. This IC50 lies about 1.9-fold lower than the previous one.
In the case of `CC(c1ccc2c(c1)[nH]c1cc(F)ccc12)n1ccnc1` (stereo not given), it took 0.118 µM to reach half-maximal inhibition in series [1] (IC50). Moreover, the inhibition at 1 µM in series [2] was 75%.
In turn, `CCc1ccc(-c2ccc(C(CC)n3ccnc3)cc2)cc1` (stereo not given) showed an IC50 in series [1] of 2 µM.
In the case of `CCC(c1ccc(-c2ccc(N(CC)CC)cc2)cc1)n1ccnc1` (stereo not given), in series [1], the concentration for half-maximal inhibition (IC50) is > 5 µM.
Compound `CC(C)C(c1ccc(-c2ccccc2)cc1)n1ccnc1` (stereo not given) displayed an IC50 in series [1] of 0.31 µM.
In the case of `CC(c1ccc(-c2ccccc2)cc1)n1ccnc1` (stereo not given), it took 0.91 µM to reach half-maximal inhibition in series [1] (IC50).
`CCC(c1ccc(-c2ccccc2)cc1)n1ccnc1` (stereo not given) came in with an IC50 in series [1] of 0.45 µM.
With `CC(C)CC(c1ccc(-c2ccccc2)cc1)n1ccnc1` (stereo not given), the IC50 in series [1] was 2.1 µM.
Regarding `CC(C)(C)C(c1ccc(-c2ccccc2)cc1)n1ccnc1` (stereo not given), in series [1], 0.46 µM corresponded to half-maximal inhibition (IC50).
In series [1], `CCCCC(c1ccc(-c2ccccc2)cc1)n1ccnc1` (stereo not given) returned an IC50 of 0.3 µM.
Take `c1ccc(-c2ccc(C(c3ccc(-c4ccccc4)cc3)n3ccnc3)cc2)cc1`: in series [1], 2.3 µM corresponded to half-maximal inhibition (IC50).
`CCC(c1ccc(-c2ccc(SC)cc2)cc1)n1ccnc1` (stereo not given) registered an IC50 in series [1] of 3.1 µM.
Still for that read-out and setting: then `CCC(c1ccc(-c2ccc(C)cc2)cc1)n1ccnc1` (stereo not given), with > 5 µM.
Regarding `CC(c1ccc2c(c1)[nH]c1ccccc12)n1ccnc1` (stereo not given), half-maximal inhibition in series [1] (IC50) was put at 0.282 µM. The inhibition at 1 µM in series [2] was 88%; in series [3], 99%.
`Fc1ccc(-c2ccc(C(CCCl)n3ccnc3)cc2)cc1` (stereo not given) had a half-maximal inhibitory concentration (IC50) in series [1] of 0.756 µM. Besides, the inhibition at 1 µM in series [2] stood at 86%; in series [3] it was 96%; in series [4] it was 34%; in series [5] it was 32%.
As for `C=CC(c1ccc(-c2ccc(F)cc2)cc1)n1ccnc1` (stereo not given), the IC50 in series [1] is > 5 µM.
Turning to `CCC(c1ccc(-c2ccc(N3CCOCC3)cc2)cc1)n1ccnc1` (stereo not given), it took 2.2 µM to reach half-maximal inhibition in series [1] (IC50). That is a single-digit micromolar value.
`CCC(c1ccc(-c2ccc(NC(=O)OC(C)(C)C)cc2)cc1)n1ccnc1` (stereo not given): the half-maximal inhibitory concentration (IC50) in series [1] turned out to be 1.7 µM. This compound also gave an inhibition at 1 µM in series [2] of 52%.
As to `CCC(c1ccc(-c2ccc(O)cc2)cc1)n1ccnc1` (stereo not given), in series [1], the IC50 turned out to be 0.375 µM.
`CCC(CC)(c1ccc(-c2ccc(F)cc2)cc1)n1ccnc1`: the IC50 in series [1] came out at 1.3 µM. Further, the inhibition at 1 µM in series [2] was 95%; in series [3] it was 51%.
The compound `CC(c1ccc2c(c1)Cc1cc(F)ccc1-2)n1ccnc1` (stereo not given) gave an IC50 in series [1] of 0.168 µM.
Regarding `c1ccc2c(c1)Cc1cc(Cn3ccnc3)ccc1-2`, the IC50 in series [1] stood at 0.388 µM.
On to `CC(C)(c1ccc(-c2ccc(F)cc2)cc1)n1ccnc1`, for which the midpoint of inhibition in series [1], the IC50, lay at 3.8 µM.
In the case of `CCC(c1ccc(-c2ccc(N(C)C)cc2)cc1)n1ccnc1` (stereo not given), in series [1], the IC50 was > 5 µM.
Turning to `FC(F)(F)c1ccc(-c2ccc(Cn3ccnc3)cc2)cc1`, in series [1], the IC50 is > 5 µM.
With `CC(c1ccc2c(c1)Cc1cc(O)ccc1-2)n1ccnc1` (stereo not given), inhibition in series [1] was half-maximal at 0.099 µM (IC50). The results for the inhibition at 1 µM in series [2] and in series [3] were 89% and 93%, respectively. The inhibition at 0.2 µM in series [6] was found to be 96%; in series [7] it was 98%.
For `OCCC(c1ccc(-c2ccc(F)cc2)cc1)n1ccnc1` (stereo not given), the IC50 in series [1] was > 5 µM.
Consider `CCC(c1ccc(-c2ccc(OC(F)(F)F)cc2)cc1)n1ccnc1` (stereo not given), for which the IC50 in series [1] was > 5 µM.
The same measure, in the same setting: then `c1ccc(-c2ccc(C(C3CCCCC3)n3ccnc3)cc2)cc1` (stereo not given), with 1.05 µM; and `c1ccc(CC(c2ccc(-c3ccccc3)cc2)n2ccnc2)cc1` (stereo not given), with 0.78 µM; and `CCC(c1ccc(-c2ccc(NC(C)=O)cc2)cc1)n1ccnc1` (stereo not given), with > 5 µM.
`C[C@]12CC[C@H](O)CC1=CC[C@@H]1[C@@H]2CC[C@]2(C)C(c3cccnc3)=CC[C@@H]12` [ABIRATERONE] registered an inhibition at 1 µM in series [2] of 27%.
As for `c1ccc(-c2ccc(C(c3ccccc3)n3ccnc3)cc2)cc1` (stereo not given) [BIFONAZOLE], in series [1], the IC50 came to 0.79 µM. This lies in the sub-micromolar range.

Source of the values: ChEMBL document CHEMBL1156610, “Synthesis, biological evaluation, and molecular modeling studies of methylene imidazole substituted biaryls as inhibitors of human 17alpha-hydroxylase-17,20-lyase (CYP17)--part II: Core rigidification and influence of substituents at the methylene bridge” (Bioorg Med Chem, 2008).
